# Test results reported in ChEMBL document CHEMBL1667761, “3-benzylamino-β-carboline derivatives induce apoptosis through G2/M arrest in human carcinoma cells HeLa S-3” (Eur J Med Chem, 2011).
# The source made the active and inactive calls. The calls are words filed in the database; no cut-off is given here.
# Tests used:
# [1] = Antitumor activity against human HeLaS3 cells after 24 to 72 hrs by MTT assay; assay type: functional, cell-based, HeLa S3
# Procedure, shortened: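 HeLa S-3 cells (MEM, 10% FBS, HEPES, NEAA, 2 mM L-glutamine, 5% CO2, 37 °C) seeded at 2 × 10⁴ cells/ml and cultured 3 h before exposure for 24–72 h at 37 °C. MTT (2 mg/ml) added for 4 h at 37 °C, formazan dissolved in DMSO, A540 read. Viability is expressed as % of control. IC50 is the concentration giving 50% growth inhibition, mean ± S.D. of four independent experiments run in triplicate.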
# HeLa S3 [2] = assay: Induction of apoptosis in human HeLaS3 cells assessed as appearance of fragmented nuclei at 5 times IC50 after 48 hrs by Hoechst staining; assay type: functional, cell-based
# Procedure, shortened: (§1)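 Stained with Hoechst 33342 (1 µg/ml) for 40 min at 37 °C. Nuclei were examined by confocal laser microscopy, and apoptosis was scored from chromatin condensation and fragmented nuclei.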
# HeLa S3 [3] = assay: Induction of apoptosis in human HeLaS3 cells assessed as appearance of fragmented nuclei at 10 times IC50 after 48 hrs by Hoechst staining; assay type: functional, cell-based; procedure, shortened: as §1
# HeLa S3 [4] = assay: Induction of apoptosis in human HeLaS3 cells assessed as DNA fragmentation upto 48 hrs by agarose gel electrophoresis; assay type: functional, cell-based
# Procedure, shortened: (§2)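 HeLa S-3 cells exposed for 12–48 h, then pellets lysed in 0.6% sarcosine, 20 mM Tris-HCl pH 7.4, 20 mM EDTA. Lysate treated with RNase A for 2 h at 50 °C, then proteinase K overnight at 50 °C. DNA extracted with phenol/chloroform, run on 2% agarose in TAE at 50 V, stained with ethidium bromide, and visualised under UV.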
# HeLa S3 [5] = assay: Induction of apoptosis in human HeLaS3 cells assessed as cleaved caspase-3 at 5 times IC50 by Western blot method; assay type: functional, cell-based
# Procedure, shortened: (§3)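 HeLa S-3 cells treated for 24 h at 5-fold the IC50, alongside non-treated controls. Cells lysed in RIPA buffer (pH 8.0) with protease inhibitors and the whole-cell extract separated by SDS-PAGE, then transferred to PVDF. Blots blocked in 5% skim milk/TTBS and probed with anti-cdc2, cdk2 or cleaved caspase-3 antibodies (1:1000). β-actin (1:5000) served as loading control. Detection by HRP secondary antibody and ECL.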
# [6] = Cell cycle arrest in human HeLaS3 cells assessed as accumulation at G1 phase at 5 uM after 24 hrs by flow cytometry; assay type: functional, cell-based; details: HeLa S3
# Procedure, shortened: (§4)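 HeLa S-3 cells exposed for 6, 12 or 24 h. Cells washed twice in ice-cold PBS, fixed in ice-cold 70% ethanol, and resuspended with 0.1 mg/ml RNase. Stained with […] PI and analysed by flow cytometry. Phase distribution (sub-G1, G1, S, G2/M) is reported as percentage of cells. Controls were untreated.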
# [7] = Cell cycle arrest in human HeLaS3 cells assessed as accumulation at S phase at 5 uM after 24 hrs by flow cytometry; assay type: functional, cell-based; details: HeLa S3; procedure, shortened: as §4
# [8] = Cell cycle arrest in human HeLaS3 cells assessed as accumulation at G2/M phase at 5 uM after 24 hrs by flow cytometry; assay type: functional, cell-based; details: HeLa S3; procedure, shortened: as §4
# [9] = Cell cycle arrest in human HeLaS3 cells assessed as accumulation at sub-G1 phase at 5 uM after 12 hrs by flow cytometry; assay type: functional, cell-based; details: HeLa S3; procedure, shortened: as §4
# [10] = Cell cycle arrest in human HeLaS3 cells assessed as accumulation at G1 phase at 5 uM after 12 hrs by flow cytometry; assay type: functional, cell-based; details: HeLa S3; procedure, shortened: as §4
# [11] = Cell cycle arrest in human HeLaS3 cells assessed as accumulation at S phase at 5 uM after 12 hrs by flow cytometry; assay type: functional, cell-based; details: HeLa S3; procedure, shortened: as §4
# [12] = Cell cycle arrest in human HeLaS3 cells assessed as accumulation at G2/M phase at 5 uM after 12 hrs by flow cytometry; assay type: functional, cell-based; details: HeLa S3; procedure, shortened: as §4
# [13] = Cell cycle arrest in human HeLaS3 cells assessed as accumulation at sub-G1 phase at 5 uM after 6 hrs by flow cytometry; assay type: functional, cell-based; details: HeLa S3; procedure, shortened: as §4
# [14] = Cell cycle arrest in human HeLaS3 cells assessed as accumulation at G1 phase at 5 uM after 6 hrs by flow cytometry; assay type: functional, cell-based; details: HeLa S3; procedure, shortened: as §4
# [15] = Cell cycle arrest in human HeLaS3 cells assessed as accumulation at S phase at 5 uM after 6 hrs by flow cytometry; assay type: functional, cell-based; details: HeLa S3; procedure, shortened: as §4
# [16] = Cell cycle arrest in human HeLaS3 cells assessed as accumulation at G2/M phase at 5 uM after 6 hrs by flow cytometry; assay type: functional, cell-based; details: HeLa S3; procedure, shortened: as §4
# [17] = Cell cycle arrest in human HeLaS3 cells assessed as accumulation at sub-G1 phase at 1 uM after 24 hrs by flow cytometry; assay type: functional, cell-based; details: HeLa S3; procedure, shortened: as §4
# [18] = Cell cycle arrest in human HeLaS3 cells assessed as accumulation at G1 phase at 1 uM after 24 hrs by flow cytometry; assay type: functional, cell-based; details: HeLa S3; procedure, shortened: as §4
# [19] = Cell cycle arrest in human HeLaS3 cells assessed as accumulation at S phase at 1 uM after 24 hrs by flow cytometry; assay type: functional, cell-based; details: HeLa S3; procedure, shortened: as §4
# [20] = Cell cycle arrest in human HeLaS3 cells assessed as accumulation at G2/M phase at 1 uM after 24 hrs by flow cytometry; assay type: functional, cell-based; details: HeLa S3; procedure, shortened: as §4
# [21] = Cell cycle arrest in human HeLaS3 cells assessed as accumulation at sub-G1 phase at 1 uM after 12 hrs by flow cytometry; assay type: functional, cell-based; details: HeLa S3; procedure, shortened: as §4
# [22] = Cell cycle arrest in human HeLaS3 cells assessed as accumulation at G1 phase at 1 uM after 12 hrs by flow cytometry; assay type: functional, cell-based; details: HeLa S3; procedure, shortened: as §4
# [23] = Cell cycle arrest in human HeLaS3 cells assessed as accumulation at S phase at 1 uM after 12 hrs by flow cytometry; assay type: functional, cell-based; details: HeLa S3; procedure, shortened: as §4
# [24] = Cell cycle arrest in human HeLaS3 cells assessed as accumulation at G2/M phase at 1 uM after 12 hrs by flow cytometry; assay type: functional, cell-based; details: HeLa S3; procedure, shortened: as §4
# [25] = Cell cycle arrest in human HeLaS3 cells assessed as accumulation at sub-G1 phase at 1 uM after 6 hrs by flow cytometry; assay type: functional, cell-based; details: HeLa S3; procedure, shortened: as §4
# [26] = Cell cycle arrest in human HeLaS3 cells assessed as accumulation at G1 phase at 1 uM after 6 hrs by flow cytometry; assay type: functional, cell-based; details: HeLa S3; procedure, shortened: as §4
# [27] = Cell cycle arrest in human HeLaS3 cells assessed as accumulation at S phase at 1 uM after 6 hrs by flow cytometry; assay type: functional, cell-based; details: HeLa S3; procedure, shortened: as §4
# [28] = Cell cycle arrest in human HeLaS3 cells assessed as accumulation at G2/M phase at 1 uM after 6 hrs by flow cytometry; assay type: functional, cell-based; details: HeLa S3; procedure, shortened: as §4
# [29] = Cell cycle arrest in human HeLaS3 cells assessed as accumulation at sub-G1 phase at 5 uM after 24 hrs by flow cytometry; assay type: functional, cell-based; details: HeLa S3; procedure, shortened: as §4
# HeLa S3 [30] = assay: Induction of apoptosis in human HeLaS3 cells assessed as DNA fragmentation after 24 hrs by agarose gel electrophoresis; assay type: functional, cell-based; procedure, shortened: as §2
# [31] = Cell cycle arrest in human HeLaS3 cells assessed as increase in cdc2 protein level at 5 times IC50 by Western blot method; assay type: functional, cell-based; details: HeLa S3; procedure, shortened: as §3
# [32] = Cell cycle arrest in human HeLaS3 cells assessed as effect on cdk2 protein level at 5 times IC50 by Western blot method; assay type: functional, cell-based; details: HeLa S3; procedure, shortened: as §3
compound,measurement,setting,value
C[n+]1cc2[nH]c3ccccc3c2cc1NCc1ccccc1 [listing 1 of 2 here],IC50,[1]; hela s3,9.9 µM
c1ccc2c(c1)[nH]c1cnc(NCC3CCCCC3)cc12,Activity,HeLa S3 [2],inactive
same,Activity,HeLa S3 [3],Active
same,Activity,HeLa S3 [4],inactive
same,Activity,HeLa S3 [5],inactive
same,Activity,[6],29.7%
same,Activity,[7],13.8%
same,Activity,[8],50.5%
same,Activity,[9],3%
same,Activity,[10],56.7%
same,Activity,[11],12.3%
same,Activity,[12],27.4%
same,Activity,[13],2.6%
same,Activity,[14],51%
same,Activity,[15],12.7%
same,Activity,[16],31.4%
same,Activity,[17],1.7%
same,Activity,[18],68.2%
same,Activity,[19],14.7%
same,Activity,[20],15.7%
same,Activity,[21],2.5%
same,Activity,[22],58.4%
same,Activity,[23],10.5%
same,Activity,[24],28.9%
same,Activity,[25],3.5%
same,Activity,[26],48.4%
same,Activity,[27],19.7%
same,Activity,[28],23.1%
same,Activity,[29],2.8%
same,IC50,"[1]; Homo sapiens, HeLa S3",5.2 µM
COC(=O)c1ccc(CNc2cc3c(cn2)[nH]c2ccccc23)cc1,IC50,"[1]; Homo sapiens, HeLa S3",45 µM
C[n+]1cc2[nH]c3ccccc3c2cc1NCc1ccccc1 [listing 2 of 2 here],IC50,[1]; hela s3,99 µM
c1ccc(CNc2cc3c(cn2)[nH]c2ccccc23)cc1,Activity,HeLa S3 [2],Active
same,Activity,HeLa S3 [3],Active
same,Activity,HeLa S3 [30],Active
same,Activity,HeLa S3 [5],Active
same,Activity,[6],4.9%
same,Activity,[7],3.9%
same,Activity,[8],80.5%
same,Activity,[9],3%
same,Activity,[10],13.8%
same,Activity,[11],12.5%
same,Activity,[12],68.1%
same,Activity,[13],3.3%
same,Activity,[14],34%
same,Activity,[15],12.2%
same,Activity,[16],47.3%
same,Activity,[17],3.7%
same,Activity,[18],1.1%
same,Activity,[19],2.6%
same,Activity,[20],92.2%
same,Activity,[21],3.7%
same,Activity,[22],2.9%
same,Activity,[23],9.4%
same,Activity,[24],84.3%
same,Activity,[25],3.8%
same,Activity,[26],31.5%
same,Activity,[27],19%
same,Activity,[28],46.1%
same,Activity,[31],Active
same,Activity,[32],inactive
same,Activity,[29],8.3%
same,IC50,"[1]; Homo sapiens, HeLa S3",0.12 µM
c1ccc(CCCNc2cc3c(cn2)[nH]c2ccccc23)cc1,IC50,"[1]; Homo sapiens, HeLa S3",21 µM
CC(C)CNc1cc2c(cn1)[nH]c1ccccc12,IC50,"[1]; Homo sapiens, HeLa S3",13 µM
c1ccc(CCNc2cc3c(cn2)[nH]c2ccccc23)cc1,IC50,"[1]; Homo sapiens, HeLa S3",22 µM
CC(C)(C)OC(=O)NCCOc1ccc(CNc2cc3c(cn2)[nH]c2ccccc23)cc1,IC50,"[1]; Homo sapiens, HeLa S3",42 µM
